Screening data (PubChem BioAssay)
MsrA inhibitor: inhibits bovine methionine sulfoxide reductase A; purified bovine MsrA, absorbance read-out; inhibition, % at 15.5 µM; 0.75% of 360,000 active; AID 651718; in the data active means inhibition above about 4.5%;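 further: 0% = vehicle wells with enzyme and 100% = reference inhibitor wells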
procasp7 counter: counter-screen for procaspase-3 activators: activators of human procaspase-7 | AID 463210 | 0.093% of 330,000 active | recombinant procaspase-7, Ac-DEVD-pNA absorbance 405 nm; D23A/D198A/D206A triple mutant, cannot self-cleave; scale: DMSO 0, 5 µM enzyme 100 | activation, % at 8.5 µM;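 active means percent activation above the screen-wide mean plus 3 SD, cut at about 25% in these data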
Target sequence (P55210 whole entry D23A/D198A/D206A): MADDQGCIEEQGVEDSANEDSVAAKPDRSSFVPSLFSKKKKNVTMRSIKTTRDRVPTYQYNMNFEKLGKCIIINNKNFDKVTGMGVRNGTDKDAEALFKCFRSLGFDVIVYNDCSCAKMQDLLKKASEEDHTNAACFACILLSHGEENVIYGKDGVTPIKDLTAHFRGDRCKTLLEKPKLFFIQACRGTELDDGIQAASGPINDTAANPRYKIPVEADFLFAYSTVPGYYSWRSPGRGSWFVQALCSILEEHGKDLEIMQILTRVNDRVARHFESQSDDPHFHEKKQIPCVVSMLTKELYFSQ
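Replicates: singlicate. Assay system: Procaspase-7 triple mutant (PC-7 D3A). Signal: 405 nm absorbance of p-nitroaniline. Times: 1 h preincubation, 2 h reaction. Buffer or medium: Zinc-free HEPES pH 7.4 with 300 mM NaCl, 0.01% Triton X-100. Also added: DEVD-pNA substrate. Benchmarks: DMSO wells as 0%, DMSO with 5 µM added PC-7 as 100%.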
proCasp3 act: activators of human procaspase-3 | P42574 | recombinant procaspase-3 D3A, Ac-DEVD-pNA absorbance 405 nm | activation, % at 8.5 µM | 0.11% of 330,000 active;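 active means activation above the mean of all tested compounds plus 3 SD, cut at about 21% in these data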;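 further: 0% = DMSO alone and 100% = DMSO wells spiked with extra 5 µM PC-3 D3A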
Target sequence (P42574 whole entry D9A/D28A/D175A): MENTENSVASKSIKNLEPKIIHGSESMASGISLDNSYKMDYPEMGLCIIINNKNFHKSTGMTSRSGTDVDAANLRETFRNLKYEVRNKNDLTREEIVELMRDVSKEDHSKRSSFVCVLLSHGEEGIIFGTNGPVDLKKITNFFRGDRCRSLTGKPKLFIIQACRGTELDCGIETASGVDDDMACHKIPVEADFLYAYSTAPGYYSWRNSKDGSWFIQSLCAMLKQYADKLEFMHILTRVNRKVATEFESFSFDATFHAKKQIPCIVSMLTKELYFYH
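Assay system – Procaspase-3 D3A mutant, all three cleavage aspartates alanine · Controls – DMSO-only low control, 5 µM PC-3 D3A high control · Schedule – 1 h compound preincubation, 2 h substrate hydrolysis at 25 °C · Signal – 405 nm absorbance of p-nitroaniline, reads at 0 and 120 min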
bovine MsrA act: activates bovine MsrA enzyme | purified bovine MsrA, absorbance read-out | 0.3% of 360,000 active | activation, % at 10.6 µM | AID 602163; in the data active means activation above about 7.5%;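 further: 0% = vehicle and 100% = reference activator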
MsrA act confirm: bovine methionine sulfoxide reductase A activation confirmed; purified bovine MsrA, absorbance read-out; AID 602270; shares compounds with bovine MsrA act; 12% of 1,000 active; activation, % at 10.6 µM; in the data active means activation above about 4%;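 further: enzyme coupled to thioredoxin and thioredoxin reductase with NADPH; 0% = vehicle wells and 100% = reference activator wells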
Starred values were filed as active, the others as inactive; x = no result shown. Only some compounds are listed: those with a hit (about 1.2% of all), similar ones and a draw of the others.

SMILES | MsrA inhibitor | procasp7 counter | proCasp3 act | bovine MsrA act | MsrA act confirm
COC[C@@H](O)[C@H]1OCc2cc(OC)ccc2[C@@H]1/C=C/c1ccccc1 | 0 | x | x | x | x
Cn1c(N)c(S(=O)(=O)NCc2ccc(Cl)cc2)c(=O)n(C)c1=O | 0 | 6 | -3 | 8.9* | -3
Cc1cc(OCC(=O)Nc2nnc(C3CC3)s2)ccc1C(C)C | -1 | 8 | 1 | 11* | -2
CC1=C[C@@H]2[C@H]3C(=O)N(Cc4ccccc4)C(=O)[C@H]3[C@@H]1[C@@H]1O[C@@]3(C(=O)N(C)c4ccccc43)C3=C(CCCC3=O)N21 | 0 | x | x | x | x
COC(=O)C1=C(C)N(Cc2ccc(C(F)(F)F)cc2)C(=NCc2ccc(C(F)(F)F)cc2)NC1c1ccccc1C(F)(F)F (stereo not given) | -1 | x | x | x | x
CCc1ccc(NC(=O)CSc2nnc(COc3ccc4c(c3)CCCC4)o2)cc1 | 0 | 12 | 2 | 11* | -2
O=C(Nc1ccc2c(c1)OCCO2)c1cncc(Br)c1 | 0 | 5 | 5 | 9.2* | 0
O=C(NC1CCCC1)[C@@H]1CCCN1C(=O)[C@@H](NS(=O)(=O)c1ccc(F)cc1F)c1ccccc1 | 0 | x | x | x | x
O=C(N[C@H](Cc1ccccc1)C(=O)N1CCCN(Cc2ccccc2F)CC1)[C@H]1O[C@@H](n2ccc(=O)[nH]c2=O)[C@H](O)[C@@H]1O | -1 | x | x | x | x
CC(=O)c1sc(NC(=O)C(C)C)nc1C | 2 | -1 | -4 | -8 | x
O=C(COC(=O)c1ccc([N+](=O)[O-])s1)Nc1ccc(F)cc1 | 2 | 6 | 2 | 20* | 9.1*
CC(=O)N=Cc1c(C)c(C#N)c(=O)n(C)c1O | 3 | -4 | 0 | -3 | x
O=C(COC(=O)c1ccc([N+](=O)[O-])s1)NCc1ccccc1 | 0 | -6 | -1 | 8.4* | 2
O=C(COc1ccccc1)Nc1ccc([N+](=O)[O-])cc1 | 2 | -1 | 1 | 20* | 2
COC(=O)c1cc2c(c3c4cc(C)ccc4n(S(=O)(=O)c4ccc(C)cc4)c13)C(=O)N(Cc1ccccc1OC)C2 | 0 | x | x | x | x
O=C(N/N=C/c1ccco1)c1cc(C2CC2)[nH]n1 | 1 | 11 | 1 | -3 | x
Cc1cccc(C)c1NC(=O)N1CCC(n2c(=O)[nH]c3ccccc32)CC1 | -1 | 4 | 5 | 7.8* | -1
S=c1[nH]nc(-c2cccnc2)n1/N=C/c1cccs1 | 0 | -18 | 2 | 10* | -2
O=C(O)c1cccc(Nc2nc(-c3ccccc3)nc3ccccc23)c1 | 3 | -6 | -5 | -1 | x
CCN(CC)CCN(Cc1cc2cc3c(cc2[nH]c1=O)OCCO3)C(=S)NCC1CCCO1 (stereo not given) | 1 | -17 | -14 | -1 | x
COC(=O)C1=C(C)N(Cc2ccccc2C(F)(F)F)C(=NCc2ccccc2C(F)(F)F)NC1c1cccc(C(F)(F)F)c1 (stereo not given) | -1 | x | x | x | x
O=C(N=Nc1c(O)[nH]c2ccc(F)cc12)c1ccc(NS(=O)(=O)c2cccs2)cc1 | 2 | -13 | -7 | -2 | x
COc1ccc(/C=C2\SC(=S)N(CCC(=O)Nc3ccccc3C(=O)O)C2=O)cc1 | 0 | -2 | 6 | -9 | x
Clc1ccccc1N=Nc1ccccn1 | 0 | x | x | 34* | 0
C#CCOCCOCCOCCNc1nc(N2CCN(C(=O)[C@H]([C@@H](C)CC)n3cc(CCCN=C(N)N)nn3)CC2)nc(N2CCN(C(=O)[C@H]([C@@H](C)CC)n3cc(CCC(=O)O)nn3)CC2)n1 | 0 | x | x | 7.9* | -1
SMILES | MsrA inhibitor | procasp7 counter | proCasp3 act | bovine MsrA act | MsrA act confirm
OC(c1ccccc1)(c1ccccc1)C1CCN(CCCOc2ccc(C(F)(F)F)cc2)CC1 | 0 | x | x | x | x
COC(=O)C1=C(C)N(C)C(=NCC2CC2)NC1c1ccccc1 (stereo not given) | 1 | x | x | x | x
C[C@]12c3[nH]c4cc(-c5ccco5)ccc4c3CCN1C(=O)[C@@H](CC(=O)NCCc1ccccn1)C[C@@H]2C(=O)N1CCCCC1 | 2 | -27 | -9 | -12 | x
CC(=O)Nc1ccc(OCC(=O)NCCc2ccccc2)cc1 | 1 | 5 | 2 | 7.8* | 0
CCOC(=O)C1=C(C)N(C)C(=O)NC1c1c(C)nn(-c2ccc(C)cc2)c1Cl (stereo not given) | 0 | 5 | 5 | 13* | 1
Cc1nc2ccccn2c1-c1ccnc(=S)[nH]1 | 3 | -31 | -23 | 8.8* | 0
CC(C)(C)S(=O)(=O)N1C[C@@H]2C(=C(CCO)C[C@@H]3C(=O)N(c4ccccc4)C(=O)[C@@H]32)[C@H]1CCO | 0 | x | x | x | x
C#CCN1C=C(C(=O)OCC)C(C)N(Cc2ccccc2I)S1(=O)=O (stereo not given) | 1 | -2 | -6 | 12* | 0
COc1ccccc1-[n+]1c(C)cc(/C=C2\Sc3ccccc3N2C)cc1C | -1 | -37 | -17 | 8.2* | -3
Cc1ccccc1Nc1n[nH]c(=S)s1 | 0 | x | x | 11* | 1
Cc1noc(C)c1NC(=O)N(C)C[C@H]1Oc2ccc(NC(=O)Nc3ccc(C(F)(F)F)cc3)cc2C(=O)N([C@H](C)CO)C[C@@H]1C | -1 | 1 | -5 | 19* | 0
COC(=O)[C@]12C[C@H](CC(=O)NCCCCc3ccccc3)C(=O)N(CCC3=CCCCC3)C1=C[C@H](C(C)(C)C)O[C@@H]2C | 0 | x | x | x | x
CN(C)S(=O)(=O)c1cccc(NC(=S)NC(=O)c2ccco2)c1 | 0 | x | x | 11* | -4
O=C1CCCC2=C1[C@@]1(O[C@H]3C=CC=CN23)C(=O)N(c2ccccc2)c2ccccc21 | 0 | x | x | x | x
O=C(CCN1C(=O)/C(=C\c2ccccc2)SC1=S)Nc1ccc(C(=O)O)cc1 | 2 | -8 | -9 | -1 | x
Nc1nonc1-n1nnc(C(=O)N/N=C/c2ccc(F)cc2)c1-c1ccc2c(c1)OCO2 | 1 | 2 | -4 | 0 | x
CCN1C(=O)N(C)[C@@H](c2ccccc2)C(C(=O)OC)=C1C | 0 | -11 | 4 | 9.3* | -4
Cc1ccsc1/C=N/n1c(-c2ccco2)n[nH]c1=S | 2 | -16 | -13 | 11* | -1
Cn1nc(C(=O)OCC(=O)Nc2cc(Cl)ccc2C#N)c2ccccc2c1=O | 0 | 5 | -4 | 10* | -3
CCN=C1NC(c2ccc(Cl)cc2)C(C(=O)OC)=C(C)N1Cc1cccc(C(F)(F)F)c1 (stereo not given) | -3 | x | x | x | x
COc1ccc(C(=O)NCCc2c[nH]c3ccccc23)cc1OC | 1 | 2 | -4 | -3 | x
Cc1nnc(N/N=C/c2ccc(Br)cc2)n1N | 0 | -9 | -12 | 34* | -2
CCOc1ccc(-c2nnc(-c3cccnc3)o2)cc1OCC | 2 | 5 | 3 | 9.2* | 1
O=[N+]([O-])c1ccc(-[n+]2ccc3ccccc3c2)c([N+](=O)[O-])c1 | 2 | -8 | -3 | 11* | 3
CC1Cc2ccccc2N1C(=O)COC(=O)c1cccc(Br)c1 (stereo not given) | 1 | 8 | 4 | 24* | -2
NC(=O)c1ccc(NC(=O)CSc2nnc(C3CCCCC3)n2N)cc1 | 0 | 6 | 0 | -5 | x
Cc1c(O)c(CN2CCCC2)cc2c3c(c(=O)oc12)CCC3 | 2 | 8 | 5 | -4 | x
O=C(O)CSc1nnc(Cn2cnc3ccccc32)n1CCc1ccccc1 | -1 | 2 | -1 | 8.8* | -4
COC(=O)c1cc2c(c3c4cc(F)ccc4n(S(=O)(=O)c4cccc(C)c4)c13)C(=O)N(c1ccc(OC)cc1)C2 | 1 | x | x | x | x
